The values below come from ChEMBL document CHEMBL1153207, “Continued exploration of the triazolopyridine scaffold as a platform for p38 MAP kinase inhibition” (Bioorg Med Chem Lett, 2010).

Structures are written as SMILES. A value given as a limit tells only on which side of the number the result lay.

Series [1] has as its target Mitogen-activated protein kinase 14 (Homo sapiens, UniProt Q16539). Put plainly: Inhibition of p38 alpha.
A short description of series [2]: Metabolic stability in human liver microsomes at 2 uM. It counts as ADME, Microsome. The settings on record: read-out: Stability. (In general: Microsomes from liver hold many membrane-bound enzymes, among them those of drug oxidation.)
Series [3] can be described thus: Metabolic stability in rat liver microsomes at 2 uM. Type of series: ADME, Microsome. The settings on record: read-out: Stability.
For a further series, the system named is Rattus norvegicus. As to the kind of experiment: Inhibition of LPS-stimulated TNFalpha release Lewis rat at 5 mg/kg after 4 hrs by ELISA. Type of series: functional. Put shortly:
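Male Lewis rats were pre-dosed with compound at set times before an iv lipopolysaccharide challenge. Blood was taken 1.5 h after challenge and TNF-α levels were measured by ELISA.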
(An ELISA detects its analyte on a solid surface through an enzyme-linked reagent.)

Sequence of Mitogen-activated protein kinase 14 (Q16539 whole entry): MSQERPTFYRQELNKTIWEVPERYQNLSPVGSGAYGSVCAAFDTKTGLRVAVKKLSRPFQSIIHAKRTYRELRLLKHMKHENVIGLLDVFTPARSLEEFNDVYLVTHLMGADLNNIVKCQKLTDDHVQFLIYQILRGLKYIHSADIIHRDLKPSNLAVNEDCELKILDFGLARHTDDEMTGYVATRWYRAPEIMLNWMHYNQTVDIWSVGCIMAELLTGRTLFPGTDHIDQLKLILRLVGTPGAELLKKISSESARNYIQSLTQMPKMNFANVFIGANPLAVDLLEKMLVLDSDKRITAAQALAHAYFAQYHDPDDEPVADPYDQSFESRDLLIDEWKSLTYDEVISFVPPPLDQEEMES

As to `Fc1ccc(Sc2ccc3nnc(-c4ccc(F)cc4F)n3c2)c(F)c1`, the IC50 (usually the concentration at which inhibition is half-maximal) in series [1] stood at 7.2 nM.
On to `CC(C)c1nnc2cc(Cl)c(Sc3ccc(F)cc3F)cn12`, for which the remaining at 2 µM is 71% in series [2] and 37% in series [3].
As to `CC(C)c1nnc2ccc(Sc3ccc(F)cc3F)cn12`, the remaining at 2 µM in series [2] was determined as 89%; in series [3], 46%. Further, the inhibition in vivo (as a rule, the change of the read-out against control, counted positive when it falls) at 5 mg/kg in the series on Rattus norvegicus is 61%.
Regarding `O=C(O)c1ccc(-c2nnc3ccc(Sc4ccc(F)cc4F)cn23)cc1`, inhibition in series [1] was half-maximal at 1170 nM (IC50).
On the same count and under the same terms, the result for `CC(C)c1nnc2ccc(Sc3ccc(F)cc3C(F)(F)F)cn12` reads greater than 10000 nM.
On the same count and under the same terms, the result for `COC(=O)c1ccc(-c2nnc3ccc(Sc4ccc(F)cc4F)cn23)cc1` reads 322 nM; that for `Fc1ccc(Sc2ccc3nnc(C4CCNCC4)n3c2)c(F)c1`, 3770 nM.
Turning to `CC(C)c1nnc2ccc(Sc3ccc(F)cc3F)c(Cl)n12`, the results for the remaining at 2 µM in series [2] and in series [3] were 65% and 23%, respectively.
`CC(C)c1nnc2ccc(Sc3ccc(Br)cc3C(F)(F)F)cn12`: the IC50 in series [1] is greater than 10000 nM.
Take `CC(C)c1nnc2ccc(C(=O)c3ccc(F)cc3F)cn12`: half-maximal inhibition in series [1] (IC50) required 1050 nM. Also, the remaining at 2 µM stood at 74% in series [2] and 88% in series [3].
In the case of `CC(C)c1nnc2ccc(C(=O)Nc3cc(F)cc(F)c3)cn12`, the IC50 in series [1] was greater than 10000 nM.
Still for that read-out and setting: the result for `CC(C)c1nnc2ccc(C(=O)Cc3cc(F)cc(F)c3)cn12` reads 7370 nM.
`CC(C)c1nnc2cc(Cl)c(Sc3ccc(F)cc3F)c(Cl)n12`: the results for the remaining at 2 µM in series [2] and in series [3] were 39% and 20%, respectively.
For the compound `CC(C)c1nnc2ccc(Sc3ccc(Cl)cc3Cl)cn12`, in series [1], the midpoint of inhibition, the IC50, lay at 8240 nM.
As for `CC(C)c1nnc2ccc([S+]([O-])c3ccc(F)cc3F)cn12` (centres undefined), the remaining at 2 µM in series [2] and in series [3] was 100% in each case.
Turning to `CC(C)c1nnc2cc(Cl)c(Sc3ccc(F)cc3F)c(Br)n12`, the remaining at 2 µM turned out to be 24% in series [2] and 9% in series [3].
`CC(C)c1nnc2ccc(CCc3ccc(F)cc3F)cn12` came in with an IC50 in series [1] of 85 nM. For the same compound, the remaining at 2 µM came out at 53% in series [2] and 54% in series [3].
`CC(C)c1nnc2ccc(S(=O)(=O)c3ccc(F)cc3F)cn12`: the IC50 in series [1] is greater than 10000 nM.
